Data: ChEMBL document CHEMBL3132763, “Repurposing human Aurora kinase inhibitors as leads for anti-protozoan drug discovery” (Medchemcomm, 2014)

Experiments:
Plasmodium falciparum [1] = test: Antiprotozoal activity against chloroquine-resistant Plasmodium falciparum C2B assessed as growth inhibition after 72 hrs by SYBR Green dye-based fluorescence assay; type: functional, organism-based
Plasmodium falciparum [2] = test: Antiprotozoal activity against chloroquine-resistant Plasmodium falciparum W2 assessed as growth inhibition after 72 hrs by SYBR Green dye-based fluorescence assay; type: functional, organism-based; conditions: W2, 72 h
How it was run: (§1)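 Laboratory strains (D6, TM91C235, W2) in long-term culture, late-ring/early-trophozoite stage, seeded into pre-dosed 384-well plates at 0.3% parasitemia and 2% hematocrit. Twelve two-fold dilutions from DMSO, final 0.5–10000 ng/ml, in duplicate or quadruplicate. Incubated 72 h at 37°C under 5% CO2/5% O2/90% N2. Lysis buffer with SYBR Green I (final 10x) added, then 24 h dark at room temperature. Fluorescence read; IC50/IC90 from sigmoidal variable-slope fit. Chloroquine 2000 ng/ml batch control.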

Plasmodium falciparum [3] = test: Antiprotozoal activity against chloroquine/mefloquine/pyrimethamine-resistant Plasmodium falciparum C235 assessed as growth inhibition after 72 hrs by SYBR Green dye-based fluorescence assay; type: functional, organism-based; conditions: C235, 72 h; how it was run: as §1
[4] = Cytotoxicity against human HepG2 cells after 48 hrs by MTT assay; type: cell-based; conditions: read-out: TC50
How it was run: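 HepG2 cells in supplemented MEM, 9570 cells/well, plated overnight at 37°C. Twelve 1.6-fold dilutions in duplicate, 57–10,000 ng/ml, 48 h. MTT added for 1 h at room temperature in the dark; formazan dissolved in acidified isopropanol; absorbance read. IC50 by sigmoidal variable-slope nonlinear regression; mefloquine served as plate control.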

Plasmodium falciparum [5] = test: Antiprotozoal activity against Plasmodium falciparum D6 assessed as growth inhibition after 72 hrs by SYBR Green dye-based fluorescence assay; type: functional, organism-based; conditions: D6, 72 h; how it was run: as §1
Leishmania major [6] = test: Antiprotozoal activity against intracellular amastigote stage of Leishmania major infected in mouse […] cells assessed as growth inhibition after 96 hrs by luciferase reporter gene assay; type: functional, organism-based
How it was run: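 RAW 264.7 macrophages (10,000/well, DMEM/10% HIFBS, 24 h at 37°C) infected overnight with luciferase-expressing L. major promastigotes (100,000/well), then washed three times. Twelve two-fold dilutions in duplicate, final 0.5–10,000 ng/ml, 96 h at 37°C, 5% CO2. Luciferin added for 30 min; luminescence read. IC50 by sigmoidal variable-slope nonlinear regression.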

Leishmania major [7] = test: Antiprotozoal activity against promastigote stage of Leishmania major assessed as growth inhibition after 44 hrs by AlamarBlue staining-based fluorescence assay; type: functional, organism-based
Trypanosoma brucei = test: Antiprotozoal activity against Trypanosoma brucei 427 assessed as growth inhibition after 48 hrs by PrestoBlue-based fluorescence assay; type: functional, organism-based; conditions: Trypanosoma brucei, 427, 48 h
How it was run: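 T. brucei brucei strain 427 at 5 × 10^3 cells/well in HMI-9 with compound; 37°C, 5% CO2, 48 h. PrestoBlue added for a further 4 h; fluorescence read at ex 530 / em 590 nm.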

[8] = Selectivity ratio of TC50 for human HepG2 cells to EC50 for Plasmodium falciparum D6; type: ADME, cell-based

CC(=O)N1C(=O)/C(=C(\Nc2ccc(CN3CCCCC3)cc2)c2ccccc2)c2cc([N+](=O)[O-])ccc21
EC50 (Plasmodium falciparum [1]): 249 nM
EC50 (Plasmodium falciparum [2]): 307 nM
EC50 (Plasmodium falciparum [3]): 271 nM
CC50 at 48 h [4]: > 6000 nM
EC50 (Plasmodium falciparum [5]): 275 nM
EC50 (Leishmania major [6]): 2040 nM
EC50 (Leishmania major [7]): 1080 nM
EC50 (Trypanosoma brucei): 130 nM

CC(=O)N1C(=O)/C(=C(\Nc2ccc(CN3CCCCC3)cc2)c2ccccc2)c2cc(N)ccc21
EC50 (Plasmodium falciparum [1]): 210 nM
EC50 (Plasmodium falciparum [2]): 241 nM
EC50 (Plasmodium falciparum [3]): 243 nM
CC50 at 48 h [4]: 1810 nM
EC50 (Plasmodium falciparum [5]): 218 nM
EC50 (Leishmania major [6]): > 4000 nM
EC50 (Leishmania major [7]): > 4000 nM
EC50 (Trypanosoma brucei): 3250 nM

Nc1ccc2c(c1)/C(=C(/Nc1ccc(CN3CCCCC3)cc1)c1ccccc1)C(=O)N2
EC50 (Plasmodium falciparum [1]): 175 nM
EC50 (Plasmodium falciparum [2]): 228 nM
EC50 (Plasmodium falciparum [3]): 176 nM
CC50 at 48 h [4]: > 6000 nM
EC50 (Plasmodium falciparum [5]): 199 nM
EC50 (Leishmania major [6]): > 4000 nM
EC50 (Leishmania major [7]): 790 nM
EC50 (Trypanosoma brucei): 1160 nM

CS(=O)(=O)Nc1ccc2c(c1)/C(=C(/Nc1ccc(CN3CCCCC3)cc1)c1ccccc1)C(=O)N2
EC50 (Plasmodium falciparum [2]): 86 nM
EC50 (Plasmodium falciparum [3]): 58 nM
CC50 at 48 h [4]: 200 nM
EC50 (Plasmodium falciparum [5]): 52 nM
EC50 (Leishmania major [6]): > 4000 nM
EC50 (Leishmania major [7]): 390 nM
EC50 (Trypanosoma brucei): 20 nM

O=C1Nc2ccc(NS(=O)(=O)c3ccccc3)cc2/C1=C(/Nc1ccc(CN2CCCCC2)cc1)c1ccccc1
EC50 (Plasmodium falciparum [1]): 82 nM
EC50 (Plasmodium falciparum [2]): 144 nM
EC50 (Plasmodium falciparum [3]): 120 nM
CC50 at 48 h [4]: 3290 nM
EC50 (Plasmodium falciparum [5]): 107 nM
EC50 (Leishmania major [6]): 1910 nM
EC50 (Leishmania major [7]): 850 nM
EC50 (Trypanosoma brucei): 10 nM

CC(=O)Nc1ccc2c(c1)/C(=C(/Nc1ccc(CN3CCCCC3)cc1)c1ccccc1)C(=O)N2
EC50 (Plasmodium falciparum [1]): 56 nM
EC50 (Plasmodium falciparum [2]): 88 nM
EC50 (Plasmodium falciparum [3]): 74 nM
CC50 at 48 h [4]: > 6000 nM
EC50 (Plasmodium falciparum [5]): 68 nM
EC50 (Leishmania major [6]): > 4000 nM
EC50 (Leishmania major [7]): 1520 nM
EC50 (Trypanosoma brucei): 150 nM

CCS(=O)(=O)Nc1ccc2c(c1)/C(=C/Nc1ccc(CN3CCCCC3)cc1)C(=O)N2
EC50 (Plasmodium falciparum [1]): 173 nM
EC50 (Plasmodium falciparum [2]): 273 nM
EC50 (Plasmodium falciparum [3]): 242 nM
CC50 at 48 h [4]: 5000 nM
EC50 (Plasmodium falciparum [5]): 241 nM
EC50 (Leishmania major [6]): > 4000 nM
EC50 (Leishmania major [7]): 2770 nM
EC50 (Trypanosoma brucei): 1320 nM

CCS(=O)(=O)Nc1ccc2c(c1)/C(=C(\C)Nc1ccc(CN3CCCCC3)cc1)C(=O)N2
EC50 (Plasmodium falciparum [1]): 1060 nM
EC50 (Plasmodium falciparum [2]): 1260 nM
EC50 (Plasmodium falciparum [3]): 1190 nM
CC50 at 48 h [4]: > 6000 nM
EC50 (Plasmodium falciparum [5]): 1360 nM
EC50 (Leishmania major [6]): > 4000 nM
EC50 (Leishmania major [7]): > 4000 nM
EC50 (Trypanosoma brucei): 3360 nM

CC/C(Nc1ccc(CN2CCCCC2)cc1)=C1/C(=O)Nc2ccc(NS(=O)(=O)CC)cc21
EC50 (Plasmodium falciparum [1]): 143 nM
EC50 (Plasmodium falciparum [2]): 347 nM
EC50 (Plasmodium falciparum [3]): 255 nM
CC50 at 48 h [4]: > 6000 nM
EC50 (Plasmodium falciparum [5]): 233 nM
EC50 (Leishmania major [6]): > 4000 nM
EC50 (Leishmania major [7]): 2800 nM
EC50 (Trypanosoma brucei): 1790 nM

CCCC/C(Nc1ccc(CN2CCCCC2)cc1)=C1/C(=O)Nc2ccc(NS(=O)(=O)CC)cc21
EC50 (Plasmodium falciparum [1]): 148 nM
EC50 (Plasmodium falciparum [2]): 217 nM
EC50 (Plasmodium falciparum [3]): 170 nM
CC50 at 48 h [4]: > 6000 nM
EC50 (Plasmodium falciparum [5]): 167 nM
EC50 (Leishmania major [6]): > 4000 nM
EC50 (Leishmania major [7]): 2600 nM
EC50 (Trypanosoma brucei): 1670 nM

CCS(=O)(=O)Nc1ccc2c(c1)/C(=C(/NC1CCN(C)CC1)c1ccccc1)C(=O)N2
EC50 (Plasmodium falciparum [1]): > 15000 nM
EC50 (Plasmodium falciparum [2]): > 15000 nM
EC50 (Plasmodium falciparum [3]): > 15000 nM
CC50 at 48 h [4]: > 10000 nM
EC50 (Plasmodium falciparum [5]): > 15000 nM
EC50 (Leishmania major [6]): > 4000 nM
EC50 (Leishmania major [7]): > 4000 nM
EC50 (Trypanosoma brucei): > 50000 nM

CCS(=O)(=O)Nc1ccc2c(c1)/C(=C(/Nc1ccccc1)c1ccccc1)C(=O)N2
EC50 (Plasmodium falciparum [1]): 117 nM
EC50 (Plasmodium falciparum [2]): 143 nM
EC50 (Plasmodium falciparum [3]): 118 nM
selectivity ratio [8]: 50
CC50 at 48 h [4]: 4700 nM
EC50 (Plasmodium falciparum [5]): 109 nM
EC50 (Leishmania major [6]): > 4000 nM
EC50 (Leishmania major [7]): > 4000 nM
EC50 (Trypanosoma brucei): 1440 nM

CCS(=O)(=O)Nc1ccc2c(c1)/C(=C(/Nc1ccc(C)cc1)c1ccccc1)C(=O)N2
EC50 (Plasmodium falciparum [1]): 1570 nM
EC50 (Plasmodium falciparum [2]): 2490 nM
EC50 (Plasmodium falciparum [3]): 1640 nM
CC50 at 48 h [4]: 3100 nM
EC50 (Plasmodium falciparum [5]): 1610 nM
EC50 (Leishmania major [6]): > 4000 nM
EC50 (Leishmania major [7]): 2600 nM
EC50 (Trypanosoma brucei): 370 nM

CCS(=O)(=O)Nc1ccc2c(c1)/C(=C(/Nc1ccc(CN3CCOCC3)cc1)c1ccccc1)C(=O)N2
EC50 (Plasmodium falciparum [2]): 77 nM
EC50 (Plasmodium falciparum [3]): 31 nM
CC50 at 48 h [4]: 1310 nM
EC50 (Plasmodium falciparum [5]): 54 nM
EC50 (Leishmania major [6]): 1680 nM
EC50 (Leishmania major [7]): 940 nM
EC50 (Trypanosoma brucei): 100 nM

CCS(=O)(=O)Nc1ccc2c(c1)/C(=C(/Nc1ccc(N3CCCCC3)cc1)c1ccccc1)C(=O)N2
EC50 (Plasmodium falciparum [1]): 735 nM
EC50 (Plasmodium falciparum [2]): 832 nM
EC50 (Plasmodium falciparum [3]): 647 nM
CC50 at 48 h [4]: > 6000 nM
EC50 (Plasmodium falciparum [5]): 595 nM
EC50 (Leishmania major [6]): > 4000 nM
EC50 (Leishmania major [7]): 620 nM
EC50 (Trypanosoma brucei): 1530 nM

O=C1Nc2ccccc2/C1=C(/Nc1ccc(CN2CCCCC2)cc1)c1ccccc1
EC50 (Plasmodium falciparum [1]): 160 nM
EC50 (Plasmodium falciparum [2]): 273 nM
EC50 (Plasmodium falciparum [3]): 227 nM
CC50 at 48 h [4]: > 6000 nM
EC50 (Plasmodium falciparum [5]): 230 nM
EC50 (Leishmania major [6]): > 4000 nM
EC50 (Leishmania major [7]): 770 nM
EC50 (Trypanosoma brucei): 70 nM

CO[C@@H](C(=O)N1Cc2n[nH]c(NC(=O)c3ccc(N4CCN(C)CC4)cc3)c2C1)c1ccccc1 [DANUSERTIB]
CC50 at 48 h [4]: 4000 nM
EC50 (Plasmodium falciparum [5]): 857 nM
EC50 (Leishmania major [7]): > 21000 nM

CCS(=O)(=O)Nc1ccc2c(c1)/C(=C(/Nc1ccc(CN3CCCCC3)cc1)c1ccccc1)C(=O)N2 [HESPERADIN]
EC50 (Plasmodium falciparum [1]): 14 nM
EC50 (Plasmodium falciparum [2]): 21 nM
EC50 (Plasmodium falciparum [3]): 10 nM
CC50 at 48 h [4]: < 200 nM
EC50 (Plasmodium falciparum [5]): 10 nM
EC50 (Leishmania major [6]): 2370 nM
EC50 (Leishmania major [7]): 120 nM
EC50 (Trypanosoma brucei): 60 nM

Cc1cc(Nc2cc(N3CCN(C)CC3)nc(Sc3ccc(NC(=O)C4CC4)cc3)n2)n[nH]1 [TOZASERTIB]
CC50 at 48 h [4]: 3300 nM
EC50 (Plasmodium falciparum [5]): 838 nM
EC50 (Leishmania major [7]): > 21000 nM
EC50 (Trypanosoma brucei): 10000 nM
